From ChEMBL document CHEMBL4765370, “Design, synthesis, and biological evaluation of aryl piperazines with potential as antidiabetic agents via the stimulation of glucose uptake and inhibition of NADH:ubiquinone oxidoreductase” (Eur J Med Chem, 2020)
Converted amounts (≈) assume the structure as drawn.

What was measured:
[1] = AUCall in C57 Black mouse brain at 10 mg/kg, po; assay type: ADME, organism-based; parameters: dose 10 mg/kg
In short: (§1)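 Male C57BL/6 mice were given a single 10 mg/kg dose either intravenously or orally. The oral and IV solutions were formulated in 10% DMSO, 10% cremaphor and 80% saline. Concentrations in plasma and in the tissues collected were determined after dosing, with n = 3 per route. Values are given as mean ± SEM.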

CYP2C19 = CYP2C19 (Homo sapiens, UniProt P33261); assay: Inhibition of human CYP2C19 using fluorogenic substrate incubated for 60 mins in presence of NADPH by fluorescence assay relative to control; assay type: ADME; conditions: probe fluorogenic substrate
In short: (§2)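 Baculosomes each expressing a single cDNA-derived human P450 isozyme were incubated with compound at 10 µM, a fluorogenic substrate and NADPH. Incubation was at 37 °C for at least 60 min before fluorescence was read, n = 3.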

[2] = AUClast in C57 Black mouse spleen at 10 mg/kg, iv; assay type: ADME, organism-based; parameters: time 0 - last, route intravenous, dose 10 mg/kg; in short: as §1
[3] = Efflux ratio of apparent permeability in MDCK-MDR1 cells at 10 uM after 30 mins by LC-MS/MS analysis; assay type: ADME, cell-based, Canis lupus familiaris; conditions: dog
In short: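 hMDR1-MDCK monolayers on filters; compound at 10 µM final in DMEM (from 10 mM DMSO stock) with 10 µM propranolol internal standard in donor. Transfer measured apical-to-basolateral and basolateral-to-apical over 30 min; receiver samples by LC-MS/MS; n = 3.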

[4] = AUClast in C57 Black mouse plasma at 10 mg/kg, iv; assay type: ADME, organism-based; parameters: route intravenous, time 0 - last, dose 10 mg/kg; in short: as §1
[5] = Tmax in C57 Black mouse kidney at 10 mg/kg, po; assay type: ADME, organism-based
In short: (§3)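 Male C57BL/6 mice (n = 3) dosed at 10 mg/kg by IV or oral (PO) route. Dosing solutions were formulated in 10% DMSO, 10% cremaphor and 80% saline. Compound levels were measured in plasma and tissues over time, and values are given as mean ± SEM.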

[6] = Cmax in C57 Black mouse muscle at 10 mg/kg, iv; assay type: ADME, organism-based, Muscle tissue; parameters: route intravenous, dose 10 mg/kg; in short: as §1
[7] = Tmax in C57 Black mouse brain at 10 mg/kg, iv; assay type: ADME, organism-based; in short: as §3
[8] = Half life in C57 Black mouse plasma at 10 mg/kg, iv; assay type: ADME, organism-based; in short: as §3
[9] = AUCinfinity in C57 Black mouse plasma at 10 mg/kg, po; assay type: ADME, organism-based; parameters: route oral, time infinity, dose 10 mg/kg; in short: as §1
[10] = Metabolic stability in mouse hepatocytes assessed as hepatic extraction ratio at 1 uM up to 120 mins by HPLC-MS/MS analysis; assay type: ADME, cell-based, Hepatocyte
In short: (§4)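 Cryopreserved hepatocytes (human or mouse) added to buffer containing compound at 1 µM; incubated at 37 °C up to 120 min, stopped with acetonitrile containing internal standard. Centrifuged supernatant analysed for parent compound by HPLC-MS/MS; n = 2. Half-life and intrinsic clearance (µL/min/10^6 cells) derived; extraction ratio reported from these.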

[11] = Half life in C57 Black mouse muscle at 10 mg/kg, iv; assay type: ADME, organism-based, Muscle tissue; in short: as §3
[12] = Cmax in C57 Black mouse plasma at 10 mg/kg, iv; assay type: ADME, organism-based; parameters: route intravenous, dose 10 mg/kg; in short: as §1
[13] = Half life in mouse plasma at 1 uM after 60 to 120 mins by HPLC-MS/MS analysis; assay type: ADME, cell-free; conditions: time 60-120 min
In short: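 Buffer containing test compound at 1 µM was mixed with human or mouse blood plasma and incubated at 37 °C for 60–120 min. Parent compound remaining gave the plasma half-life and the percentage stable at 2 h.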

[14] = Cmax in C57 Black mouse brain at 10 mg/kg, po; assay type: ADME, organism-based; parameters: route oral, dose 10 mg/kg; in short: as §1
[15] = AUCinfinity in C57 Black mouse spleen at 10 mg/kg, po; assay type: ADME, organism-based; parameters: time infinity, route oral, dose 10 mg/kg; in short: as §1
[16] = Tmax in C57 Black mouse plasma at 10 mg/kg, iv; assay type: ADME, organism-based; in short: as §3
[17] = Thermodynamic solubility of compound in PBS at 1 mg/ml after 24 hrs by LC-MS/MS analysis; assay type: physicochemical; conditions: read-out: Therm_solubility
In short: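 Compound was equilibrated at 1 mg/mL and at 0.1 mg/mL in PBS containing 5% (v/v) DMSO, for 24 h at 21 °C. Samples were centrifuged at 15,000 g for 10 min and the supernatant was quantified by LC-MS/MS, n = 3.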

[18] = Volume of distribution in C57 Black mouse spleen at 10 mg/kg, iv; assay type: ADME, organism-based; in short: as §3
[19] = Toxicity in C57BL/6 mouse at 10 mg/kg, iv or po; assay type: organism-based; conditions: in vivo
[20] = Volume of distribution in C57 Black mouse muscle at 10 mg/kg, iv; assay type: ADME, organism-based, Muscle tissue; in short: as §3
[21] = Tmax in C57 Black mouse muscle at 10 mg/kg, iv; assay type: ADME, organism-based, Muscle tissue; in short: as §3
[22] = AUCall in C57 Black mouse liver at 10 mg/kg, iv; assay type: ADME, organism-based; parameters: dose 10 mg/kg; in short: as §1
[23] = Half life in C57 Black mouse brain at 10 mg/kg, po; assay type: ADME, organism-based; in short: as §1
[24] = Cmax in C57 Black mouse spleen at 10 mg/kg, iv; assay type: ADME, organism-based; parameters: route intravenous, dose 10 mg/kg; in short: as §1
[25] = Half life in human hepatocytes at 1 uM up to 120 mins by HPLC-MS/MS analysis; assay type: ADME, cell-based, Hepatocyte
[26] = Cmax in C57 Black mouse liver at 10 mg/kg, po; assay type: ADME, organism-based; parameters: route oral, dose 10 mg/kg; in short: as §1
[27] = Intrinsic clearance in human hepatocytes at 1 uM up to 120 mins by HPLC-MS/MS analysis; assay type: ADME, cell-based, Hepatocyte; conditions: 2 h
[28] = AUClast in C57 Black mouse liver at 10 mg/kg, iv; assay type: ADME, organism-based; parameters: time 0 - last, route intravenous, dose 10 mg/kg; in short: as §1
[29] = Inhibition of NADH:ubiquinone oxidoreductase in rat liver mitochondria incubated for 3 mins
[30] = AUCinfinity in C57 Black mouse liver at 10 mg/kg, iv; assay type: ADME, organism-based; parameters: route intravenous, time infinity, dose 10 mg/kg; in short: as §1
CYP3A4 = CYP3A4 (Homo sapiens, UniProt P08684); assay: Inhibition of human CYP3A4 using fluorogenic substrate incubated for 60 mins in presence of NADPH by fluorescence assay relative to control; assay type: ADME; conditions: probe fluorogenic substrate; in short: as §2
[31] = Half life in C57 Black mouse kidney at 10 mg/kg, po; assay type: ADME, organism-based; in short: as §3
CYP2D6 = CYP2D6 (Homo sapiens, UniProt P10635); assay: Inhibition of human CYP2D6 using fluorogenic substrate incubated for 60 mins in presence of NADPH by fluorescence assay relative to control; assay type: ADME; conditions: probe fluorogenic substrate; in short: as §2
[32] = Tmax in C57 Black mouse brain at 10 mg/kg, po; assay type: ADME, organism-based; in short: as §3
[33] = Metabolic stability in human hepatocytes assessed as hepatic extraction ratio at 1 uM up to 120 mins by HPLC-MS/MS analysis; assay type: ADME, cell-based, Hepatocyte; in short: as §4
[34] = AUCall in C57 Black mouse spleen at 10 mg/kg, po; assay type: ADME, organism-based; parameters: dose 10 mg/kg; in short: as §1
[35] = Tmax in C57 Black mouse spleen at 10 mg/kg, po; assay type: ADME, organism-based; in short: as §3
[36] = Cmax in C57 Black mouse brain at 10 mg/kg, iv; assay type: ADME, organism-based; parameters: route intravenous, dose 10 mg/kg; in short: as §1
[37] = Half life in C57 Black mouse liver at 10 mg/kg, po; assay type: ADME, organism-based; in short: as §3
[38] = AUCinfinity in C57 Black mouse kidney at 10 mg/kg, po; assay type: ADME, organism-based; parameters: route oral, time infinity, dose 10 mg/kg; in short: as §1
[39] = Cmax in C57 Black mouse kidney at 10 mg/kg, po; assay type: ADME, organism-based; parameters: route oral, dose 10 mg/kg; in short: as §1
[40] = AUCall in C57 Black mouse liver at 10 mg/kg, po; assay type: ADME, organism-based; parameters: dose 10 mg/kg; in short: as §1
[41] = AUClast in C57 Black mouse muscle at 10 mg/kg, iv; assay type: ADME, organism-based, Muscle tissue; parameters: time 0 - last, route intravenous, dose 10 mg/kg; in short: as §1
[42] = AUCinfinity in C57 Black mouse muscle at 10 mg/kg, iv; assay type: ADME, organism-based, Muscle tissue; parameters: time infinity, route intravenous, dose 10 mg/kg; in short: as §1

Chain of CYP2D6 (P10635 whole entry): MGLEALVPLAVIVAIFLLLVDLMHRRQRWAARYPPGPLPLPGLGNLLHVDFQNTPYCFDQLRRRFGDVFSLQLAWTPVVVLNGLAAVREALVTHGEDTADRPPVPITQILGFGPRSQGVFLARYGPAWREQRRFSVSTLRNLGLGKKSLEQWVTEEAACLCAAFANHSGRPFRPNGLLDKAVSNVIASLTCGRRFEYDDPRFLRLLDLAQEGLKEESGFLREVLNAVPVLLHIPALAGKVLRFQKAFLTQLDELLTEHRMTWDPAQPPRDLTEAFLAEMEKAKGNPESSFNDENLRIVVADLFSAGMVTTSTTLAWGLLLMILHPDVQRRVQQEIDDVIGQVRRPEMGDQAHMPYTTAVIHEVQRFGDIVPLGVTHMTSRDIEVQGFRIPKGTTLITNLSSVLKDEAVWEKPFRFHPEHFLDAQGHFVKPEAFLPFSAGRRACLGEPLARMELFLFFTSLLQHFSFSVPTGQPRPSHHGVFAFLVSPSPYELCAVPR
Chain of CYP2C19 (P33261 whole entry): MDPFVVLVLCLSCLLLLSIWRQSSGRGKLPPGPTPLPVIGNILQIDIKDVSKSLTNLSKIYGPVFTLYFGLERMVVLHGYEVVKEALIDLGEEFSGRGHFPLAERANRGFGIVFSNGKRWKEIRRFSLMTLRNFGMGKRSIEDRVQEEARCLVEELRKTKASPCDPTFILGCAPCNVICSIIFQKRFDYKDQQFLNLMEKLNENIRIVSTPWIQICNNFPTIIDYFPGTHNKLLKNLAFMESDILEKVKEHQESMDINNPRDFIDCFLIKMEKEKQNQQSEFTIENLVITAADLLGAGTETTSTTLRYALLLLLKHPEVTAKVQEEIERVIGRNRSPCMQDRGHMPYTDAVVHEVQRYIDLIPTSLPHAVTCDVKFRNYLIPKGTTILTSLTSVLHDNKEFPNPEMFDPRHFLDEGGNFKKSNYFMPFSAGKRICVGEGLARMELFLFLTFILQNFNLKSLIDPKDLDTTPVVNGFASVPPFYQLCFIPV
Chain of CYP3A4 (P08684 whole entry): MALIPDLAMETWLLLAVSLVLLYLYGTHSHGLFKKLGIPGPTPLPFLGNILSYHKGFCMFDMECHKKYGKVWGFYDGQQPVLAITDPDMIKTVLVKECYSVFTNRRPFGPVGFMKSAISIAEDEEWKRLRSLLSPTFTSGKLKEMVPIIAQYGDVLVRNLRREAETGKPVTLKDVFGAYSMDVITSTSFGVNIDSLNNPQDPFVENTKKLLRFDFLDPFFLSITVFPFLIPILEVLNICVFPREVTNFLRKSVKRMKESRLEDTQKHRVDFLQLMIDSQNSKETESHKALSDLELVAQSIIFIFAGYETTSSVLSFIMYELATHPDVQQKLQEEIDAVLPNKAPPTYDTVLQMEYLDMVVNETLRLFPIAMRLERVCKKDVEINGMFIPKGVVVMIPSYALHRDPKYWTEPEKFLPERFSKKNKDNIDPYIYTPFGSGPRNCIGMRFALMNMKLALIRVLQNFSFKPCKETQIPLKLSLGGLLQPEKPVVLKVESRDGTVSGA

## O=C(CCCc1cccs1)N1CCN(c2ccc(C(F)(F)F)cc2)CC1
[1]
  AUC: 763 ng·h/mL
CYP2C19
  inhibition at 1 h: 75.5%
[2]
  AUC(0-t): 463 ng·h/mL
[3]
  efflux ratio at 0.5 h, 10 µM: 0.9
[4]
  AUC(0-t): 240 ng·h/mL
[5]
  Tmax: 15 min
[6]
  Cmax: 165 ng/mL
[7]
  Tmax: 1.8 min
[8]
  half-life: 27 min
[9]
  AUC(0-inf): 523 ng·h/mL
[10]
  hepatic extraction ratio at 2 h, 1 µM: 0.48
[11]
  half-life: 31.2 min
[12]
  Cmax: 996 ng/mL
[13]
  half-life at 1 µM: 327 min
[14]
  Cmax: 1430 ng/mL
[15]
  AUC(0-inf): 1270 ng·h/mL
[16]
  Tmax: 1.8 min
[17]
  solubility thermodynamic at 24 h: 4 µg/mL (≈ 10.5 µM)
[18]
  Vd: 3.19 L/kg
[19]
  Activity: Non-Toxic
[20]
  Vd: 7.13 L/kg
[21]
  Tmax: 1.8 min
[22]
  AUC: 487 ng·h/mL
[23]
  half-life: 27.6 min
[24]
  Cmax: 587 ng/mL
[25]
  half-life at 1 µM: 3 min
[26]
  Cmax: 4880 ng/mL
[27]
  CLH: 346 µL/min
[28]
  AUC(0-t): 487 ng·h/mL
[29]
  IC50: 27 µM
[30]
  AUC(0-inf): 531 ng·h/mL
CYP3A4
  inhibition at 1 h: 80.2%
[31]
  half-life: 34.2 min
CYP2D6
  inhibition at 1 h: -2.7%
[32]
  Tmax: 15 min
[33]
  hepatic extraction ratio at 2 h, 1 µM: 0.98
[34]
  AUC: 1260 ng·h/mL
[35]
  Tmax: 15 min
[36]
  Cmax: 1030 ng/mL
[37]
  half-life: 60 min
[38]
  AUC(0-inf): 1280 ng·h/mL
[39]
  Cmax: 1640 ng/mL
[40]
  AUC: 4050 ng·h/mL
[41]
  AUC(0-t): 77.3 ng·h/mL
[42]
  AUC(0-inf): 107 ng·h/mL
